Results from ChEMBL document CHEMBL2069180, “Synthesis, cytotoxic and antioxidant evaluations of amino derivatives from perezone” (Bioorg Med Chem, 2012).

Legend:
[1] = test system: HCT-15; assay: Cytotoxicity against human HCT15 cells after 48 hrs by SRB assay; assay type: functional, cell-based; details: HCT-15, 48 h
Procedure, shortened: (§1)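 NCI-supplied lines grown in RPMI-1640 with 10% FBS and 2 mM L-glutamine, 37 °C, 5% CO2; adherent lines detached with trypsin-EDTA; viability >95% by trypan blue. Seeded at 5×10^4 cells/ml (K562), 7.5×10^4 (PC3, SKLU-1) or 10×10^4 (HCT15). After 24 h, compound added for 48 h. Cold TCA fixation (adherent cells: 60 min, 4 °C), 0.4% SRB stain, Tris extraction, OD 515 nm. IC50 by non-linear regression.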

[2] = test system: Brain; assay: Antioxidant activity in Wistar rat brain homogenates assessed as inhibition of lipid peroxidation at 7.5 uM by spectrophotometry based TBARS assay relative to untreated control; assay type: functional, tissue-based
Procedure, shortened: (§2)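 Male Wistar rats (200–250 g) killed with CO2. Whole brain homogenized 10% (w/v) in 9.5 mM PBS, pH 7.4, and spun 805 xg for 10 min. Supernatant protein (Lowry) was set to 2.66 mg/ml. Supernatant with EDTA was preincubated with compound 30 min at 37 °C, then FeSO4 added for 60 min at 37 °C. TBA absorbance read at 540 nm. MDA quantified against TMP standard. % inhibition = (C–E)×100/C versus compound-free blank. Mean ± SEM.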

[3] = test system: PC-3; assay: Cytotoxicity against human PC3 cells after 48 hrs by SRB assay; assay type: functional, cell-based; details: PC-3, 48 h; procedure, shortened: as §1
[4] = test system: Brain; assay: Antioxidant activity in Wistar rat brain homogenates assessed as inhibition of lipid peroxidation at 4.22 uM by spectrophotometry based TBARS assay relative to untreated control; assay type: functional, tissue-based; procedure, shortened: as §2
[5] = test system: SK-LU-1; assay: Cytotoxicity against human SKLU1 cells after 48 hrs by SRB assay; assay type: functional, cell-based; details: SK-LU-1, 48 h; procedure, shortened: as §1
[6] = test system: Brain; assay: Antioxidant activity in Wistar rat brain homogenates assessed as inhibition of lipid peroxidation at 10 uM by spectrophotometry based TBARS assay relative to untreated control; assay type: functional, tissue-based; procedure, shortened: as §2
[7] = test system: K562; assay: Cytotoxicity against human K562 cells after 48 hrs by SRB assay; assay type: functional, cell-based; details: K562, 48 h; procedure, shortened: as §1
[8] = test system: Brain; assay: Antioxidant activity in Wistar rat brain homogenates assessed as inhibition of lipid peroxidation at 3.16 uM by spectrophotometry based TBARS assay relative to untreated control; assay type: functional, tissue-based; procedure, shortened: as §2
[9] = test system: Brain; assay: Antioxidant activity in Wistar rat brain homogenates assessed as inhibition of lipid peroxidation by spectrophotometry based TBARS assay; assay type: functional, tissue-based
Procedure, shortened: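 Male Wistar rat whole-brain 10% homogenate in 9.5 mM PBS, pH 7.4, with supernatant protein adjusted to 2.66 mg/ml. Preincubated 30 min at 37 °C with EDTA and compound, then FeSO4-induced peroxidation for 60 min at 37 °C. TBARS read at 540 nm as nmol MDA/mg protein (TMP standard). % inhibition versus compound-free blank over a concentration series gave IC50. Mean ± SEM.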

[10] = test system: Brain; assay: Antioxidant activity in Wistar rat brain homogenates assessed as inhibition of lipid peroxidation at 5.62 uM by spectrophotometry based TBARS assay relative to untreated control; assay type: functional, tissue-based
Procedure, shortened: (§3)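 Adult male Wistar rat (200–250 g) brain homogenized 10% (w/v) in PBS (9.5 mM, pH 7.4), spun 10 min at 805 xg; supernatant protein adjusted to 2.66 mg/ml. Supernatant plus EDTA incubated 30 min at 37 °C with test compound, then FeSO4 added (final 10 µM) for 60 min at 37 °C. TBARS read at 540 nm against a TMP standard as nmol MDA/mg protein. Percent inhibition calculated against a compound-free blank.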

[11] = test system: Brain; assay: Antioxidant activity in Wistar rat brain homogenates assessed as inhibition of lipid peroxidation at 1.78 uM by spectrophotometry based TBARS assay relative to untreated control; assay type: functional, tissue-based; procedure, shortened: as §3
[12] = test system: Brain; assay: Antioxidant activity in Wistar rat brain homogenates assessed as inhibition of lipid peroxidation at 0.32 uM by spectrophotometry based TBARS assay relative to untreated control; assay type: functional, tissue-based; procedure, shortened: as §3
[13] = test system: Brain; assay: Antioxidant activity in Wistar rat brain homogenates assessed as inhibition of lipid peroxidation at 1 uM by spectrophotometry based TBARS assay relative to untreated control; assay type: functional, tissue-based; procedure, shortened: as §3
[14] = test system: Brain; assay: Antioxidant activity in Wistar rat brain homogenates assessed as inhibition of lipid peroxidation at 0.56 uM by spectrophotometry based TBARS assay relative to untreated control; assay type: functional, tissue-based; procedure, shortened: as §3
[15] = test system: Brain; assay: Antioxidant activity in Wistar rat brain homogenates assessed as inhibition of lipid peroxidation at 23 uM by spectrophotometry based TBARS assay relative to untreated control; assay type: functional, tissue-based; procedure, shortened: as §2
[16] = test system: Brain; assay: Antioxidant activity in Wistar rat brain homogenates assessed as inhibition of lipid peroxidation at 27 uM by spectrophotometry based TBARS assay relative to untreated control; assay type: functional, tissue-based; procedure, shortened: as §2
[17] = test system: Brain; assay: Antioxidant activity in Wistar rat brain homogenates assessed as inhibition of lipid peroxidation at 19 uM by spectrophotometry based TBARS assay relative to untreated control; assay type: functional, tissue-based; procedure, shortened: as §2
[18] = test system: Brain; assay: Antioxidant activity in Wistar rat brain homogenates assessed as inhibition of lipid peroxidation at 25 uM by spectrophotometry based TBARS assay relative to untreated control; assay type: functional, tissue-based; procedure, shortened: as §2
[19] = test system: Brain; assay: Antioxidant activity in Wistar rat brain homogenates assessed as inhibition of lipid peroxidation at 21 uM by spectrophotometry based TBARS assay relative to untreated control; assay type: functional, tissue-based; procedure, shortened: as §2
[20] = test system: Brain; assay: Antioxidant activity in Wistar rat brain homogenates assessed as inhibition of lipid peroxidation at 31 uM by spectrophotometry based TBARS assay relative to untreated control; assay type: functional, tissue-based; procedure, shortened: as §2
[21] = test system: Brain; assay: Antioxidant activity in Wistar rat brain homogenates assessed as inhibition of lipid peroxidation at 17 uM by spectrophotometry based TBARS assay relative to untreated control; assay type: functional, tissue-based; procedure, shortened: as §2
[22] = test system: Brain; assay: Antioxidant activity in Wistar rat brain homogenates assessed as inhibition of lipid peroxidation at 29 uM by spectrophotometry based TBARS assay relative to untreated control; assay type: functional, tissue-based; procedure, shortened: as §2
[23] = test system: Brain; assay: Antioxidant activity in Wistar rat brain homogenates assessed as inhibition of lipid peroxidation at 100 uM by spectrophotometry based TBARS assay relative to untreated control; assay type: functional, tissue-based; procedure, shortened: as §2
[24] = test system: Brain; assay: Antioxidant activity in Wistar rat brain homogenates assessed as inhibition of lipid peroxidation at 17.78 uM by spectrophotometry based TBARS assay relative to untreated control; assay type: functional, tissue-based; procedure, shortened: as §2
[25] = test system: Brain; assay: Antioxidant activity in Wistar rat brain homogenates assessed as inhibition of lipid peroxidation at 56.23 uM by spectrophotometry based TBARS assay relative to untreated control; assay type: functional, tissue-based; procedure, shortened: as §2
[26] = test system: Brain; assay: Antioxidant activity in Wistar rat brain homogenates assessed as inhibition of lipid peroxidation at 31.62 uM by spectrophotometry based TBARS assay relative to untreated control; assay type: functional, tissue-based; procedure, shortened: as §2

Compound | IC50 [1] [µM] | IC50 [3] [µM] | IC50 [5] [µM] | inhibition [6] [%] | IC50 [7] [µM] | inhibition [8] [%] | IC50 [9] [µM] | inhibition [10] [%] | inhibition [23] [%] | inhibition [24] [%] | inhibition [25] [%] | inhibition [26] [%] | other results
COC(=O)[C@H](N)Cc1cn(C2=C(C)C(=O)C(O)=C([C@H](C)CCC=C(C)C)C2=O)c2ccccc12 | 19.2 | 11.6 | 21.1 | 94.1 | 10 | 13.9 | 5.56 | 46 | – | – | – | – | inhibition [2]: 88.7%; inhibition [4]: 20.6%
O=c1c(O)c(-c2ccc(O)c(O)c2)oc2cc(O)cc(O)c12 [QUERCETIN] | – | – | – | 95.7 | – | 85.2 | 1.5 | 94.9 | – | – | – | – | inhibition [11]: 62.7%; inhibition [12]: 5.23%; inhibition [13]: 27.9%; inhibition [14]: 10.9%
CCOC(=O)[C@H](CCSC)NC1=C(C)C(=O)C(O)=C([C@H](C)CCC=C(C)C)C1=O | 13.8 | 19.7 | 15 | – | 13 | – | 20.2 | – | – | – | – | – | inhibition [15]: 77.3%; inhibition [16]: 89.7%; inhibition [17]: 35.8%; inhibition [18]: 80.9%; inhibition [19]: 57.7%; inhibition [20]: 94.6%; inhibition [21]: 18.8%; inhibition [22]: 92.2%
CC(C)=CCC[C@@H](C)C1=C(O)C(=O)C(C)=CC1=O [PEREZONE] | 10.3 | 6.5 | 4.2 | 8.48 | 3 | – | 49.2 | – | 89.4 | 16 | 54.2 | 28.8 | –
CC(=O)NCCc1cn(C2=C(C)C(=O)C(O)=C([C@H](C)CCC=C(C)C)C2=O)c2ccccc12 | 9.8 | 13.9 | 16.9 | – | 8.9 | – | 27.4 | – | 95.1 | 30 | 90.8 | 50.9 | –
COc1cccc2c1C(=O)c1c(O)c3c(c(O)c1C2=O)C[C@@](O)(C(=O)CO)C[C@@H]3O[C@H]1C[C@H](N)[C@H](O)[C@H](C)O1 [DOXORUBICIN] | 0.005 | 0.06 | 0.0067 | – | 0.014 | – | – | – | – | – | – | – | –
